{
  "source": "ChEMBL document CHEMBL2040845",
  "about": "“Discovery of novel sulfonated small molecules that inhibit vascular tube formation” (Bioorg Med Chem Lett, 2012)",
  "assay_type_in_all_cases": "functional",
  "key": {"Bos taurus [1]": {"organism": "Bos taurus", "experiment": "Antiangiogenic activity against BLMVEC grown on RGF-BME assessed as inhibition of tube-like network formation at 100 uM after 16 hrs by calcein staining-based microscopy", "outline": "(§1)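 1×10^5 BLMVEC premixed with test compound in MCDB-131 medium, then added to matrigel in duplicate wells. Wells received 100 μM compound. Controls were untreated wells and sulforaphane. Plates were incubated 16 hrs at 37 °C and cells were imaged by microscopy. Inhibition was scored from network morphology: branching and interconnection of tubes versus dispersed cells or short, unconnected tubes.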"}, "Endothelial cell": {"system": "Endothelial cell", "experiment": "Antiangiogenic activity against BLMVEC grown on RGF-BME assessed as dispersed endothelial cells at 100 uM after 16 hrs by calcein staining-based microscopy", "details": "Bos taurus", "outline": "as §1"}, "Bos taurus [2]": {"organism": "Bos taurus", "experiment": "Antiangiogenic activity against BLMVEC grown on RGF-BME assessed as formation of small cell clumps at 100 uM after 16 hrs by calcein staining-based microscopy", "outline": "as §1"}, "Bos taurus [3]": {"organism": "Bos taurus", "experiment": "Antiangiogenic activity against BLMVEC grown on RGF-BME assessed as inhibition of tube formation at 100 uM after 16 hrs by calcein staining-based microscopy", "outline": "as §1"}, "Bos taurus [4]": {"organism": "Bos taurus", "experiment": "Antiangiogenic activity against BLMVEC grown on RGF-BME assessed as inhibition of branching at 100 uM after 16 hrs by calcein staining-based microscopy", "outline": "as §1"}},
  "note": "Calls of active or inactive are those of the source. The rule behind the calls is not given here.",
  "data": [
    {"smiles": "O=c1c(OS(=O)(=O)O)c(-c2ccccc2OS(=O)(=O)O)oc2ccccc12", "values": [
      {"measurement": "inhibition", "setting": "Bos taurus [1]", "result": "Active"},
      {"measurement": "Activity", "setting": "Endothelial cell", "result": "Active"},
      {"measurement": "Activity", "setting": "Bos taurus [2]", "result": "Active"},
      {"measurement": "inhibition", "setting": "Bos taurus [3]", "result": "Active"}
    ]},
    {"smiles": "O=C(c1ccc(OS(=O)(=O)O)c(OS(=O)(=O)O)c1)N1CCc2cc(OS(=O)(=O)O)c(OS(=O)(=O)O)cc2C1", "values": [
      {"measurement": "inhibition", "setting": "Bos taurus [1]", "result": "inactive"},
      {"measurement": "Activity", "setting": "Endothelial cell", "result": "inactive"},
      {"measurement": "Activity", "setting": "Bos taurus [2]", "result": "inactive"},
      {"measurement": "inhibition", "setting": "Bos taurus [3]", "result": "inactive"},
      {"measurement": "inhibition", "setting": "Bos taurus [4]", "result": "inactive"}
    ]},
    {"smiles": "O=C1c2c(cc(OS(=O)(=O)O)cc2OS(=O)(=O)O)O[C@@H](c2ccc(OS(=O)(=O)O)c(OS(=O)(=O)O)c2)[C@@H]1OS(=O)(=O)O", "values": [
      {"measurement": "inhibition", "setting": "Bos taurus [1]", "result": "inactive"},
      {"measurement": "Activity", "setting": "Endothelial cell", "result": "inactive"},
      {"measurement": "Activity", "setting": "Bos taurus [2]", "result": "inactive"},
      {"measurement": "inhibition", "setting": "Bos taurus [3]", "result": "inactive"},
      {"measurement": "inhibition", "setting": "Bos taurus [4]", "result": "inactive"}
    ]},
    {"smiles": "CCOC(=O)[C@@H]1Cc2cc(OS(=O)(=O)O)c(OS(=O)(=O)O)cc2CN1C(=O)c1cc(OS(=O)(=O)O)c(OS(=O)(=O)O)c(OS(=O)(=O)O)c1", "values": [
      {"measurement": "inhibition", "setting": "Bos taurus [1]", "result": "inactive"},
      {"measurement": "Activity", "setting": "Endothelial cell", "result": "inactive"},
      {"measurement": "Activity", "setting": "Bos taurus [2]", "result": "inactive"},
      {"measurement": "inhibition", "setting": "Bos taurus [3]", "result": "inactive"},
      {"measurement": "inhibition", "setting": "Bos taurus [4]", "result": "inactive"}
    ]},
    {"smiles": "O=c1c(OS(=O)(=O)O)c(-c2ccc(OS(=O)(=O)O)c(OS(=O)(=O)O)c2)oc2cc(OS(=O)(=O)O)cc(OS(=O)(=O)O)c12", "values": [
      {"measurement": "inhibition", "setting": "Bos taurus [1]", "result": "inactive"},
      {"measurement": "Activity", "setting": "Endothelial cell", "result": "inactive"},
      {"measurement": "Activity", "setting": "Bos taurus [2]", "result": "inactive"},
      {"measurement": "inhibition", "setting": "Bos taurus [3]", "result": "inactive"},
      {"measurement": "inhibition", "setting": "Bos taurus [4]", "result": "inactive"}
    ]},
    {"smiles": "O=c1cc(-c2ccc(OS(=O)(=O)O)c(OS(=O)(=O)O)c2)oc2cc(OS(=O)(=O)O)cc(OS(=O)(=O)O)c12", "values": [
      {"measurement": "inhibition", "setting": "Bos taurus [1]", "result": "Active"},
      {"measurement": "Activity", "setting": "Endothelial cell", "result": "Active"},
      {"measurement": "Activity", "setting": "Bos taurus [2]", "result": "Active"},
      {"measurement": "inhibition", "setting": "Bos taurus [3]", "result": "Active"}
    ]},
    {"smiles": "CCOC(=O)[C@@H]1Cc2cc(OS(=O)(=O)O)c(OS(=O)(=O)O)cc2CN1C(=O)c1ccc(OS(=O)(=O)O)c(OS(=O)(=O)O)c1", "values": [
      {"measurement": "inhibition", "setting": "Bos taurus [1]", "result": "inactive"},
      {"measurement": "Activity", "setting": "Endothelial cell", "result": "inactive"},
      {"measurement": "Activity", "setting": "Bos taurus [2]", "result": "inactive"},
      {"measurement": "inhibition", "setting": "Bos taurus [3]", "result": "inactive"},
      {"measurement": "inhibition", "setting": "Bos taurus [4]", "result": "inactive"}
    ]},
    {"smiles": "O=c1c(OS(=O)(=O)O)c(-c2ccc(OS(=O)(=O)O)cc2OS(=O)(=O)O)oc2ccc(OS(=O)(=O)O)cc12", "values": [
      {"measurement": "inhibition", "setting": "Bos taurus [1]", "result": "inactive"},
      {"measurement": "Activity", "setting": "Endothelial cell", "result": "inactive"},
      {"measurement": "Activity", "setting": "Bos taurus [2]", "result": "inactive"},
      {"measurement": "inhibition", "setting": "Bos taurus [3]", "result": "inactive"},
      {"measurement": "inhibition", "setting": "Bos taurus [4]", "result": "inactive"}
    ]},
    {"smiles": "O=C1c2c(cc(OS(=O)(=O)O)cc2OS(=O)(=O)O)O[C@@H](c2ccc(OS(=O)(=O)O)c(OS(=O)(=O)O)c2)[C@H]1OS(=O)(=O)O", "values": [
      {"measurement": "inhibition", "setting": "Bos taurus [1]", "result": "inactive"},
      {"measurement": "Activity", "setting": "Endothelial cell", "result": "inactive"},
      {"measurement": "Activity", "setting": "Bos taurus [2]", "result": "inactive"},
      {"measurement": "inhibition", "setting": "Bos taurus [3]", "result": "inactive"},
      {"measurement": "inhibition", "setting": "Bos taurus [4]", "result": "inactive"}
    ]},
    {"smiles": "C[C@]12CC[C@@H]3c4ccc(OS(=O)(=O)O)cc4CC[C@H]3[C@@H]1CC[C@@H]2O", "values": [
      {"measurement": "inhibition", "setting": "Bos taurus [1]", "result": "Active"},
      {"measurement": "Activity", "setting": "Endothelial cell", "result": "Active"},
      {"measurement": "Activity", "setting": "Bos taurus [2]", "result": "Active"},
      {"measurement": "inhibition", "setting": "Bos taurus [3]", "result": "Active"}
    ]},
    {"smiles": "O=C(CCc1ccc(OS(=O)(=O)O)cc1)c1c(OS(=O)(=O)O)cc(OS(=O)(=O)O)cc1OS(=O)(=O)O", "values": [
      {"measurement": "inhibition", "setting": "Bos taurus [1]", "result": "Active"},
      {"measurement": "Activity", "setting": "Endothelial cell", "result": "Active"},
      {"measurement": "Activity", "setting": "Bos taurus [2]", "result": "Active"},
      {"measurement": "inhibition", "setting": "Bos taurus [3]", "result": "Active"}
    ]},
    {"smiles": "O=c1c(OS(=O)(=O)O)c(-c2ccc(OS(=O)(=O)O)c(OS(=O)(=O)O)c2)oc2cc(OS(=O)(=O)O)ccc12", "values": [
      {"measurement": "inhibition", "setting": "Bos taurus [1]", "result": "inactive"},
      {"measurement": "Activity", "setting": "Endothelial cell", "result": "inactive"},
      {"measurement": "Activity", "setting": "Bos taurus [2]", "result": "inactive"},
      {"measurement": "inhibition", "setting": "Bos taurus [3]", "result": "inactive"},
      {"measurement": "inhibition", "setting": "Bos taurus [4]", "result": "inactive"}
    ]},
    {"smiles": "O=C(c1cc(OS(=O)(=O)O)c(OS(=O)(=O)O)c(OS(=O)(=O)O)c1)N1CCc2cc(OS(=O)(=O)O)c(OS(=O)(=O)O)cc2C1", "values": [
      {"measurement": "inhibition", "setting": "Bos taurus [1]", "result": "inactive"},
      {"measurement": "Activity", "setting": "Endothelial cell", "result": "inactive"},
      {"measurement": "Activity", "setting": "Bos taurus [2]", "result": "inactive"},
      {"measurement": "inhibition", "setting": "Bos taurus [3]", "result": "inactive"},
      {"measurement": "inhibition", "setting": "Bos taurus [4]", "result": "inactive"}
    ]},
    {"smiles": "O=c1cc(-c2ccc(OS(=O)(=O)O)cc2)oc2cc(OS(=O)(=O)O)cc(OS(=O)(=O)O)c12", "values": [
      {"measurement": "inhibition", "setting": "Bos taurus [1]", "result": "Active"},
      {"measurement": "Activity", "setting": "Endothelial cell", "result": "Active"},
      {"measurement": "Activity", "setting": "Bos taurus [2]", "result": "Active"},
      {"measurement": "inhibition", "setting": "Bos taurus [3]", "result": "Active"}
    ]}
  ]
}
